Bioassay records from PubChem BioAssay.
The sample as a whole holds a higher share of hits than the screen did.
UPR XBP1 act: activators of adaptive arm of unfolded protein response (XBP1). CHO-XBP1 luciferase reporter, IRE1-XBP1 UPR activation, luminescence; percent of tunicamycin response, DMSO as zero. activation, % at 20 µM. actives 0.33% (n = 330,000). AID 463104;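 active = versus positive control, 20 µM dose yields 30% or more activation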;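 also: 100% = tunicamycin at 10 µg/mL and 0% = DMSO only wells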
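Material: CHO cell line with stable XBP1 luciferase reporter; buffer or medium: F12 medium containing 10% fetal bovine serum; compound: single point, 20 µM final compound, 1% DMSO; incubation: 6 h treatment, 37 °C; measured by: glow luminescence from Steady-Glo reagent; evaluation: activation, % of tunicamycin; control set: tunicamycin high, DMSO low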
A1 inh: inhibitors of the anti-apoptotic protein A1, read as caspase activation; MEF A1-2A-BIM cells, Caspase-Glo 3/7 luminescence, 3 h; percent of clofoctol response, vehicle zero; caspase activation, % (concentration not given with the values); actives 0.066% (n = 330,000); AID 2462;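 active = over half of replicate activation scores above 10%, or exactly half above 10 with the replicate mean above 10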
UPR CHOP act: activators of apoptotic arm of unfolded protein response (CHOP). CHO-CHOP luciferase reporter, UPR activation, luminescence; percent of tunicamycin response over DMSO baseline. activation, % at 10 µM. actives 0.34% (n = 330,000). AID 449763;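 active = at 10 µM dose, activation of 40% or more, normalized to positive control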;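 also: 100% = tunicamycin at 10 µg/mL and 0% = DMSO alone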
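measured by = luciferase luminescence | assay system = CHO-CHOP cells, stable luciferase reporter of PERK-eIF2a-CHOP signalling | amount = 500 reporter cells seeded per well | timing = 6 h compound exposure at 37 °C after overnight seeding | controls = positive tunicamycin 10 µg/mL, negative DMSO alone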
CHOP inh: inhibitors of CHOP induction in ER stress response | CHO-K1 CHOP-promoter luciferase, tunicamycin-induced, 15-18 h | inhibition, % at 10 µM | actives 3.8% (n = 220,000);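 active = compounds that reduced the stress-induced luciferase reporter signal by more than about 70% of percent inhibition, limit read from the data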;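 also: 0% = tunicamycin plus vehicle and 100% = wells without tunicamycin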
* = called active by the depositor; · = no result given.

SMILES	UPR XBP1 act	A1 inh	UPR CHOP act	CHOP inh
COc1cccc(-c2cc(C(F)(F)F)nc(N3CCOCC3)n2)c1	-1	1	1	74*
O=C(COC(=O)CCC1CCCC1)Nc1ccc(Cl)cn1	-3	·	1	73*
COc1ccc(NC(=O)Nc2ccc(OC)cc2)cc1	4	-2	2	-24
O=C(CCc1nnc(Cc2cccc(C(F)(F)F)c2)o1)NC1CC1	0	0	2	78*
CCc1ccccc1NC(=O)NNC(=O)CCc1ccc(OC)cc1	-4	1	1	·
CC(C)C(=O)Nc1nnc(S(=O)(=O)N(C)c2ccc(Cl)cc2)s1	-3	1	1	·
Cc1c(Cl)cccc1NC(=S)NC1CC1	-2	1	-1	-19
COc1cc2c(cc1OC)C(C1C(=O)CCCC1=O)N(C(=O)CCl)CC2 (stereo not drawn)	-3	1	-1	24
COc1ccc(-c2nc(CSCC(=O)NCc3ccc4c(c3)OCO4)c(C)o2)cc1OC	-1	0	1	36
COc1cccc(-c2cc(C(=O)NCC3CCCO3)c3cc(C)cc(C)c3n2)c1 (stereo not drawn)	0	0	0	·
CCOC(=O)C(C)Oc1cccc2c(=O)n(CC(=O)Nc3cccc(OC)c3)ccc12 (stereo not drawn)	-2	-1	-1	23
O=C(c1cccc(N2C(=O)C3C4C=CC(C4)C3C2=O)c1)N1CCN(c2ccccc2F)CC1 (stereo not drawn)	-5	0	3	·
CCOC(=O)C1=C(N)N2C(=O)C(C)SC2=C(C(=O)OC)C1c1ccccc1OC (stereo not drawn)	-3	0	8	82*
CCOc1cc(CNc2ccc(N3CCCCC3)cc2)cc(Br)c1OCC(=O)NC(C)(C)C	-3	0	2	17
Clc1ccc(-c2nnnn2-c2ccc(Cl)c(Cl)c2)cc1Cl	0	1	-3	83*
COc1ccc(NC(=O)Cn2c(=O)n(-c3ccccc3)c(=O)c3oc4ccccc4c32)c(OC)c1	-2	2	2	-6
CCOC(=O)C1=C(C)NC(SCC(=O)Nc2nc(C)cs2)=C(C#N)C1c1cccs1 (stereo not drawn)	-2	1	0	75*
C/C(CCc1oc2ccccc2c1-c1ccc(C)o1)=N/O	-3	0	-1	41
CC(C)N(Cc1nc(-c2ccc(Cl)cc2)no1)C(=O)CCC1CCCC1	-4	0	1	84*
O=C(NCc1ccc2c(c1)OCO2)Nc1cccc2ccccc12	-2	1	2	86*
COc1ccc(/C=N\NC(=O)COc2ccccc2Cl)cc1Cn1nc(C)cc1C	4	1	2	81*
Cc1ccc(-c2[nH]c3ccccc3c2C(C[N+](=O)[O-])c2ccco2)cc1 (stereo not drawn)	-1	-1	-5	89*
O=S(=O)(Nc1ccc(N=Nc2ccc(O)c3ccccc23)cc1)c1ccccc1	4	-1	2	89*
COc1ccc(/C=N/NC(=O)c2ccc(Cl)cc2)cc1Cn1cc(Cl)cn1	-4	0	2	86*
Cc1c(C(N)=O)sc(N)c1C(=O)OC(C)C	-1	1	1	15
SMILES	UPR XBP1 act	A1 inh	UPR CHOP act	CHOP inh
CCOc1ccccc1Nc1cc(C)nc2ccc(C)cc12	2	0	1	·
CC(C)(C)NC(=O)NC(=O)COC(=O)C1=COCCO1	0	-1	0	81*
OC(COc1ccc2cc(Br)ccc2c1)CN1CCN(c2ccccn2)CC1 (stereo not drawn)	-1	0	-1	79*
S=C(Nc1ccc(Oc2ccccc2)cc1)NC1CCCCCC1	·	0	·	37
O=C(CS(=O)(=O)c1ccccc1Cl)N1CCOCC1	-3	0	-1	·
CCOc1ccc(CCNC(=O)COC(=O)c2cccc(N(C)C)c2)cc1OCC	-3	-1	5	·
CC(=O)OCCN(Cc1ccccc1)Cc1ccc2c(c1)OCO2	-2	0	0	70*
CC1(C)Cc2nc3oc4c(=O)n(CC(=O)Nc5ccc(Cl)cc5)cnc4c3cc2CO1	-1	0	2	95*
CCOC(=O)C1=C(c2ccccc2)N=c2s/c(=C\c3cccc(O)c3)c(=O)n2C1c1cccs1 (stereo not drawn)	6	0	5	90*
O=[N+]([O-])c1cc(CN2CCN(c3ccccc3)CC2)c(O)c2ncccc12	14	0	10	77*
Cc1cc(C)cc(NC(=O)Cn2c(SCc3cc(C)ccc3C)nc3ccncc32)c1	·	·	·	-9
Cn1c(=O)c(C(=O)CN2CCc3ccccc32)c(N)n(Cc2ccccc2)c1=O	0	0	1	47
Cc1ccc(OCC(O)Cn2c(N3CCCCC3)nc3c2c(=O)[nH]c(=O)n3C)cc1C (stereo not drawn)	-3	0	-1	·
O=C(CN(Cc1ccccc1)S(=O)(=O)c1ccccc1)N/N=C/c1ccc([N+](=O)[O-])cc1	-3	0	-1	96*
COc1ccc(C(=O)N2CCN(c3ccccc3OC)CC2)cc1	-2	0	3	1
Cc1nn(-c2ccc(N3CCCCC3)nn2)c(C)c1CCC(=O)Nc1cc(F)ccc1F	0	-2	4	·
COc1cc2nc(N3CCNCC3)nc(N)c2cc1OC	2	0	-2	70*
Cc1oc(-c2ccccc2Cl)nc1CS(=O)CC(=O)NC1CC1 (stereo not drawn)	-9	-1	-2	·
O=C(Nc1cccc(Cl)c1)Nc1nnc(-c2ccncc2)s1	-1	0	3	92*
COc1ccc(OC)c(-c2csc(NC(=O)C3=COCCO3)n2)c1	9	0	2	·
NC(=O)CC(NC(=O)c1ccc(Br)cc1)c1ccc(N2CCN(c3ccc(F)cc3)CC2)c([N+](=O)[O-])c1 (stereo not drawn)	-2	0	-1	93*
CCCOc1ccc(/C=C/C(=O)Nc2ccc([N+](=O)[O-])cc2)cc1	-1	0	-1	95*
CCN(c1ccc(OC)cc1)S(=O)(=O)c1nnc(NC(=O)CC(C)C)s1	-6	-1	0	·
Cc1nn(C(C)(C)C)c(OC(=O)c2cccs2)c1Sc1ccccc1	1	1	0	81*
NC(=O)c1cc(-c2ccccc2)nc(N2CCOCC2)n1	0	0	-1	39
SMILES	UPR XBP1 act	A1 inh	UPR CHOP act	CHOP inh
O=C(CN1CCCN(S(=O)(=O)c2ccc(Br)s2)CC1)Nc1ccc(Cl)cc1	-2	1	-1	72*
C(=N\Nc1ncnc2sc3c(c12)CCC3)/c1ccncc1	15	0	-2	-10
O=C(c1cc(Cl)ccc1Cl)N1CCN(c2ccccn2)CC1	-1	0	0	21
CC(C)(C)C1CCC2(CC1)SCC(=O)N2c1ccccc1 (stereo not drawn)	2	0	-1	77*
CCCCn1c(=N)n(CC(O)COc2ccc(C)cc2)c2ccccc21 (stereo not drawn)	-1	0	0	72*
CCOc1cc2c(cc1C(C)(C)C)NC(=O)CS2	0	0	-2	85*
